Screening data: PubChem BioAssay, several laboratories
KCC2 mod = KCC2 cotransporter modulators, thallium flux, primary screen, cell-based, HEK293 KCC2, FluoZin-2 fluorescence, MLSMR | B-score of Tl+ flux slope (higher = more flux/activation; lower = inhibition) at 10 µM | Solute carrier family 12 member 5 (Homo sapiens), Q9H2X9 | actives 2.2% (n = 190,000) | KCC2 cells, thallium flux FluoZin-2 fluorescence;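 active means thallium flux slope and its plate-corrected score both differing from the plate sample mean at a set confidence after two filtering rounds, in either direction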;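 further: slope of fluorescence scaled to starting intensity during 10 to 20 s after thallium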
SKKanGAS inh = S. pyogenes SKKanGAS growth inhibitors in kanamycin, primary screen, streptokinase expression inhibitor project, SKKanGAS strain, BacTiter-Glo luminescence; 6 h; inhibition, % at 7.5 µM; actives 1.3% (n = 300,000); AID 1662, 2009;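 active means mean replicate score, as percent of positive control median, at least 50; inconclusive means mean below 50 but one replicate at or above 50; inactive means mean and every replicate below 50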;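 further: strain carries kanamycin resistance gene driven by streptokinase promoter and grows in 40 µg/ml kanamycin; loss of luminescence reflects streptokinase promoter inhibition or plain growth inhibition; 0% = median of DMSO wells and 100% = positive control at its reference dose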
Insulin prom up = insulin promoter activators in MIN6 cells, imaging, high-content screening, mouse beta cells | z-score at 5 µM | actives 0.3% (n = 190,000) | MIN6 insulin promoter-GFP reporter; hits give high values;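 active means z-score above 3 at 5 µM with at least 500 cells counted in the well; inconclusive means wells under 500 cells, flagged as cytotoxic or low count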
Rad51 HR inh = human RAD51 strand exchange inhibitors, primary screen, biochemical, fluorescence. AID 1385, 2008. hRad51 DNA strand exchange, fluorescence dequenching. inhibition, % at 10 µM. actives 0.085% (n = 200,000);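 active means inhibition above 40% at the single screening dose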;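 further: 0% = DMSO control wells and 100% = blanks with heterologous ssDNA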
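System: hRad51 filaments on single-stranded DNA; reagent: Fluorescein- and BHQ1-tagged 47-mer duplex; compound dosing: one concentration, 10 µM final; timing: filaments 15 min 37 °C, then compound 30 min; measured by: fluorescein emission 520 nm, excitation 485 nm; benchmarks: per-plate controls and blanks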
WT yeast gro inh = growth inhibition of WT strain, primary screen, mitochondrial fusion inhibitor project, WT and mutant strains, chemical genetic. inhibition, % at 10 µM. actives 2.1% (n = 190,000). AID 1362, 2008. mitochondrial fusion phenotypic screen; in the data active means inhibition above about 58%; tested in S. cerevisiae
Autophagy HCS = autophagy modulators in MEF cells, primary screen, imaging, high-content, MEF GFP-LC3. AID 463193, 2010. MEF GFP-LC3 puncta imaging; test concentration mostly 10 µM. calls only at 10 µM (by protocol). actives 0.98% (n = 190,000);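 active means percentage of spot-positive cells more than 3 SD above its plate mean, without a fluorescence outlier flag or 80% toxicity; inconclusive means no clear call, values can overlap the other calls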;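 further: spot-positive cell cutoff set from DMSO-treated cells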
An asterisk follows results filed as active; i = inactive; ? = inconclusive; . = not tested or not shown; + = active, no number. Shown are actives, neighbours in structure and some others; about 4.2% of the full set was active somewhere.

SMILES	KCC2 mod	SKKanGAS inh	Insulin prom up	Rad51 HR inh	WT yeast gro inh	Autophagy HCS
CC(C)n1cnnc1SCC(=O)NC(=O)c1ccccc1	.	-15	.	.	.	.
COC(=O)N1C(=O)[C@](Cc2ccccc2)(c2ccccc2)N1C(=O)OC	.	6	.	.	.	.
CCc1ccc(CN(C)C(=O)C2CCC(=O)N(CC3CCCCC3)C2)cc1 (centres undefined)	.	1	.	.	.	.
Cn1c(=O)c2sc3c(c2n(CC(=O)Nc2ccccc2)c1=O)COC(C)(C)C3	.	-6	.	.	.	.
C=CCc1cc(/C=C2/NC(=O)N(CC)C2=O)cc(OCC)c1OCc1ccc(C(=O)O)cc1	-4.2	61*	-0.16	-4	8	i
COc1ccc(-c2csc3ncnc(N4CCN(c5ccccc5Cl)CC4)c23)cc1	.	55*	.	.	.	.
Cc1nnc(NC(=O)c2ccc(S(=O)(=O)N3CC(C)CC(C)C3)cc2)o1 (centres undefined)	.	54*	.	.	.	.
CCOc1ccc(C2=Nc3ccc(Br)cc3C(c3ccc(N4CCOCC4)cc3)=NN2)cc1	0.17	9	0.13	2	29	i
C/C(=N\NC(=S)NC1CCCCC1)c1cccc(Br)c1	-0.84	7	-0.03	-7	13	i
CCc1ccc(NC(=O)COC(=O)/C(=C/c2ccccc2OC)c2ccccc2)cc1	0.16	-6	-0.53	-5	33	i
Cc1cnc(C(=O)Nc2nnc(SCc3c(Cl)cccc3Cl)s2)cn1	1.1	102*	-0.66	-7	64	i
COc1cc(NS(=O)(=O)c2ccc(NC(=O)/C=C/C(=O)O)cc2)nc(OC)n1	.	1	.	.	.	.
N#C/C(C(=O)Oc1ccccc1)=C1/Nc2ccccc2-c2ccccc21	0.058	-4	-0.83	.	-37	+
Oc1ccc(Nc2nc(-c3ccc4ccccc4c3)cs2)cc1	0.11	53*	.	4	58	+
Clc1ccc2c(c1)C(N1CCNCC1)Cc1ccccc1S2 (centres undefined)	0.049	17	.	.	90	+
O=C1CC(c2cccs2)c2cc3c(cc2N1)OCO3 (centres undefined)	-0.11	0	.	-4	-9	i
CCc1ccc(Nc2nnc(SCC(=O)Nc3ccc(C(=O)O)cc3)s2)cc1	-0.17	17	0.19	3	.	.
COc1ccc(S(=O)(=O)Nc2ccccc2C(F)(F)F)cc1	0.44	-1	1.1	-3	-15	i
CSc1nc(-c2ccco2)nn1C(=O)Cc1ccccc1	.	4	0.26	-6	-3	+
S=C(Nc1cccc(Cl)c1)Nc1cccc2cnccc12	1.2	.	-0.26	-3	70*	i
O=C(Nc1cccnc1)c1ccc(Cl)c(S(=O)(=O)N2CCc3ccccc32)c1	-1.2	-2	0.24	-25	60*	i
CCC1C(=O)N=C(SCC(=O)Nc2ccc(C)cc2)N(c2ccccc2)C1=O (centres undefined)	.	22	.	.	.	.
COCCN(C(=S)Nc1ccc(C(C)C)cc1)C(C)c1cccs1 (centres undefined)	0.3	1	-0.71	-6	63*	i
Cc1ccc(C(=O)NC(=S)/C=C2\N(C)c3ccccc3C2(C)C)cc1	2.3	-5	0.68	-7	67*	i
NN(CCO)C(=S)Nc1ccc(Cl)cc1	-1.5	-9	-0.23	2	12	i
COc1cc(S(=O)(=O)NCCOC23CC4CC(CC(C4)C2)C3)c(OC)cc1Cl	0.29	2	0.3	3	15	i
Cc1ccc([N+](=O)[O-])cc1NC(=S)NC(=O)c1ccco1	15*	-1	0.04	-7	-6	i
Cc1c(-c2cccs2)[n+](=O)c2c(n1[O-])CCCCC2	.	-3	0.51	-8	58*	i
CCn1cc(C(=O)NC(=S)Nc2ccccc2Br)cn1	.	51*	.	.	.	.
